Assay outcomes from PubChem BioAssay.
Only some compounds are listed: those with a hit (about 2.3% of all), similar ones and a draw of the others.
SKKanGAS inh – S. pyogenes SKKanGAS growth inhibitors in kanamycin, primary screen, streptokinase expression inhibitor project, SKKanGAS strain, BacTiter-Glo luminescence; 6 h; inhibition, % at 7.5 µM; 1.3% of 300,000 active;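 active = mean replicate score, as percent of positive control median, at least 50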;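 note: strain carries kanamycin resistance gene driven by streptokinase promoter and grows in 40 µg/ml kanamycin; loss of luminescence reflects streptokinase promoter inhibition or plain growth inhibition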
ARFGAP1 inhibitor – inhibitors of rat ARFGAP1 GAP activity, primary screen, biochemical, fluorescence polarization, GDP tracer | Arfgap1-stimulated ARF1 GTP hydrolysis, GDP FP detection | 0.26% of 360,000 active | inhibition, % at 16.5 µM | ADP-ribosylation factor GTPase-activating protein 1 (Rattus norvegicus), Q62848 | AID 651572, 2012;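 active = inhibition above a per-plate limit, mean inhibition of low control wells plus 3 SD, cut at about 25% in these data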
Target sequence (Q62848 1-136 limits assumed): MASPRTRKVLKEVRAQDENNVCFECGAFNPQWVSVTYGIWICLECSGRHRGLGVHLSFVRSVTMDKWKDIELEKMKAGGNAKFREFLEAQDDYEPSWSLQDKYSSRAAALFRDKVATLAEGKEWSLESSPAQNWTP
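Assay system: Rat Arfgap1 GAP domain (His6, aa 1-136), purified enzyme | Buffer or medium: HEPES 25 mM pH 7.5, NaCl 150 mM, MgCl2, DTT | Schedule: GTP hydrolysis reaction 2 h at 25 °C | Signal: FP of antibody-bound GDP Alexa 633 tracer, ex 620/em 688 nm | Measure: Percent inhibition of Arfgap1-stimulated GTP hydrolysis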
Calb FLC – C. albicans growth inhibition with fluconazole, primary screen, CaCi-2 strain, Alamar Blue fluorescence. C. albicans CaCi-2 (fluconazole-resistant clinical isolate) + fluconazole, 48 h. growth inhibition, % (test concentration not listed). 0.57% of 300,000 active;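 active = growth inhibition above about 58% in most replicates, limit read from the data, passing the limit was not always enough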;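 note: all wells also contain fluconazole at 8 µg/ml as a sub-toxic cotreatment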
ASAP1 GAP inh – inhibitors of human ASAP1 ArfGAP activity, primary screen, biochemical, fluorescence polarization; ASAP1-stimulated ARF1 GTP hydrolysis, GDP FP detection; 0.19% of 360,000 active; Arf-GAP with SH3 domain, ANK repeat and PH domain-containing protein 1 (Homo sapiens), …; AID 624377, 2012; inhibition, % at 16.5 µM; in the data active = inhibition above about 25%
Target sequence (Q9ULH1 325-724 limits assumed): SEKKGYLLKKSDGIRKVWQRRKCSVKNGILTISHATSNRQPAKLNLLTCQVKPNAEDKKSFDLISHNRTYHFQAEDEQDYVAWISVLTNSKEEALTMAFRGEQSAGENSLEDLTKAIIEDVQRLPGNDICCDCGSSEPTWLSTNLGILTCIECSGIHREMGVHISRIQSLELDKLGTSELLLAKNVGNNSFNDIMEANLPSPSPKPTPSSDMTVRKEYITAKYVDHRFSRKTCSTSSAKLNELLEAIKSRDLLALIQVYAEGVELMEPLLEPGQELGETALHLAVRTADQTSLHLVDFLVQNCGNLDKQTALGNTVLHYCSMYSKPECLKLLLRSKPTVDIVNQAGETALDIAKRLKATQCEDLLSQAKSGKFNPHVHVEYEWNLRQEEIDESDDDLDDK
sPLA2-III inh – human group III sPLA2 inhibitors, primary screen, biochemical, QFRET, BODIPY PC-A2 liposome substrate. QFRET BODIPY PC-A2 liposome hydrolysis, fluorescence. 0.56% of 370,000 active. Group 3 secretory phospholipase A2 (Homo sapiens), Q9NZ20. inhibition, % at 12.2 µM;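 active = inhibition above mean plus 3 SD of compounds lying within the high and low control bounds, cut at about 19% in these data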
A number is an active result; - = inactive; . = no result given.

SMILES	SKKanGAS inh	ARFGAP1 inhibitor	Calb FLC	ASAP1 GAP inh	sPLA2-III inh
COc1ccc(/C=C/C(=O)c2c(C)nc3ccccn23)cc1	51	-	-	-	-
NC(=S)N=Nc1c(O)n(Cc2ccccc2)c2ccccc12	-	-	-	-	-
COc1cnc(-c2ccccn2)nc1Sc1ccccc1	91	-	-	-	-
CNS(=O)(=O)c1ccc(NC(=O)c2cnn3c(C(F)F)cc(-c4ccccc4)nc23)cc1	53	-	-	-	-
CC1(c2nnnn2Cc2ccccc2)CCSCC(=O)N1Cc1cccs1 (centres undefined)	.	.	.	.	-
Cc1cc(NCc2ccccn2)n2ncc(-c3ccccc3)c2n1	66	-	-	-	-
c1ccc(N2N=C(c3cccs3)CC2c2ccco2)cc1 (centres undefined)	65	-	-	-	-
Cc1ccc(OCc2cc(C(=O)NCc3cnn(-c4cccc(F)c4)c3)no2)cn1	-	-	78.5	-	-
Cc1ccc(/C=N/Nc2cn[nH]c(=O)n2)o1	-	-	-	-	-
CCC(C)Sc1cc(C(F)(F)F)c(C(=O)Nc2ccc(Cl)cc2)cn1 (centres undefined)	70	-	-	-	-
CCOC(=O)c1c(NS(=O)(=O)c2ccc(Br)cc2)sc2c1CCC2	79	-	-	-	-
C#C[C@]1(O)CC[C@H]2[C@@H]3CCc4cc(OC5CCCC5)ccc4[C@H]3CC[C@@]21C	103	-	.	-	-
COC(=O)[C@]12C[C@H](CC(=O)N3CCCC3)C(=O)N(Cc3ccc(Cl)cc3Cl)C1=C[C@H](C1CCCC1)O[C@@H]2C	.	.	.	.	-
Nc1ccc2nc(-c3cccnc3)[nH]c2c1	-	-	-	-	-
Cc1ccc(S(=O)(=O)N2C(N)=C(C(=O)NCc3ccc(Br)cc3)C(c3ccc(Cl)cc3)C2C(=O)c2ccccc2)cc1 (centres undefined)	.	.	.	.	-
COC[C@@H]1CCCN1c1cccc2c1S(=O)(=O)N1CC[C@@H](C1)O2	.	.	.	.	-
CC(C)(C)C(=O)NC(=S)NNC(=O)c1ccc(Cl)cc1Cl	73	-	-	-	42
CCc1ccc(CCNC(=O)OCCCN2CCC3(CCC(c4ccccc4)CC3)C2=O)cc1 (centres undefined)	.	.	.	.	-
Cc1ccc(S(=O)(=O)CC2CSc3nc4ccccc4n32)cc1 (centres undefined)	-	-	88	-	-
Cc1ccc(S(=O)(=O)Nc2ccc(O)c3ncccc23)cc1	-	-	99	-	-
CC(C)C[C@H](NC1(C(=O)NC2CCCCC2)CCOCC1)C(=O)NCC(c1ccccc1)c1ccccc1	.	.	.	.	-
Cc1ccc(N/N=C/c2ccncc2)cc1	-	-	100	-	-
O=C(Nc1cccc(C(F)(F)F)c1)c1ccc2sc([C@@H]3O[C@H](CO)[C@H](O)[C@H](O)[C@H]3O)nc2c1	.	-	.	-	-
COc1ccc(C2Nc3ccccc3C(=O)N2O)cc1OC (centres undefined)	-	-	97.4	-	-
COc1cc(NC(=S)NCc2cccnc2)c(OC)cc1Cl	-	-	-	-	-
SMILES	SKKanGAS inh	ARFGAP1 inhibitor	Calb FLC	ASAP1 GAP inh	sPLA2-III inh
CC(=O)N1CCCN(C(=O)C2CCN(c3ncnc4c3sc3cccc(F)c34)CC2)CC1	.	.	.	.	-
COc1ccc(C(=O)NC(=S)NNC(=O)c2cccnc2)cc1	-	-	-	-	-
O=S(=O)(Nc1nccs1)c1ccc(Nc2nnc(-c3ccccc3)c3ccccc23)cc1	103	-	-	-	-
CC(C)N=c1cc2n(-c3ccc(Cl)cc3)c3ccccc3nc-2cc1Nc1ccc(Cl)cc1	98	-	.	-	-
CNCCNC[C@H](Cc1cccc2ccccc12)NCCc1ccccc1	.	-	.	-	-
O=C(NCc1ccccc1)OC1CCC12CCC(c1ccccc1)CC2 (centres undefined)	.	.	.	.	-
COc1ccc(C2Nc3ccccc3C(=O)N2NC(C)=O)cc1OC (centres undefined)	-	-	-	-	-
CC1=CC(O)(c2ccccn2)P(=O)(c2ccccc2)C=C1C (centres undefined)	.	-	.	-	-
CC(=O)NC(=S)NNC(=O)C(c1ccccc1)c1ccccc1	80	-	-	-	-
COc1cccc(C(=Cc2ccc([N+](=O)[O-])cc2)C(=O)O)c1	.	-	.	-	-
CC1(C(=O)NS(=O)(=O)c2cccc(OC(F)F)c2)CCN1C(=O)Cc1ccsc1 (centres undefined)	.	-	.	-	-
Cc1ccc(S(=O)(=O)/N=C2/NC(=O)/C(=C\c3cc(Br)cc(Br)c3O)S2)cc1	.	.	123	.	.
CC1CCN(C(=O)c2ccc(N3C(=O)c4ccccc4C3=O)cc2)CC1	-	-	-	-	-
CCOC(=O)c1cnc(-n2nc(C)cc2C)nc1NC(C)c1ccccc1 (centres undefined)	107	-	-	-	-
CCOc1ccc2c(c1)C(C)=CC(C)(C)N2S(=O)(=O)c1ccc(C)cc1	-	-	113	-	-
CC1CCN(C(=O)C2CCCN(C(=O)c3ccc4c(c3)NC(=O)CS4)C2)CC1 (centres undefined)	.	.	.	.	-
Nc1c(S(=O)(=O)c2ccccc2)c2nc3ccccc3nc2n1CCN1CCOCC1	-	-	88	-	-
CNS(=O)(=O)c1ccc(N=Cc2c(C)[nH]n(-c3ccc(C)cc3C)c2=O)cc1	-	-	-	-	-
Fc1ccc2c(c1)C(c1ccncc1)=NNC(c1ccc(Br)cc1)=N2	-	-	-	-	-
COc1cc(/C=N/NC(=O)c2ccccc2)ccc1O	-	-	-	-	-
CC(C)(C)N(Cc1cn(CC2CCCCC2)nn1)S(=O)(=O)c1ccc(F)cc1Br	.	.	.	.	-
Cc1cc(NS(=O)(=O)c2ccc(NC(=S)NC(=O)/C=C/c3ccccc3)cc2)no1	-	-	-	-	-
Nc1[nH]nc2nc(N3CCCC3)nc(-c3ccccc3)c12	-	-	-	-	-
C[C@H](c1ccccc1)N1C[C@@H](COCc2ccccc2)Oc2cccc(F)c2S1(=O)=O	.	-	.	-	-
C#CCN1CC(N(C)CCOC(=O)c2ccc(C(C)(C)C)cc2)CS1(=O)=O (centres undefined)	.	.	.	.	-
S=C(Nc1ccccc1)OCCN1CCCC12CCC(c1ccccc1)CC2 (centres undefined)	.	.	.	.	-
CN(Cc1cnc2nc(N)nc(N)c2n1)c1ccc(C(=O)N[C@@H](CCC(=O)O)C(=O)O)cc1	89	-	-	-	-
